Results gathered from unrelated publications.
In brackets after ≈: the same amount, converted by molar mass.

CC(C)=CCC/C(C)=C/COc1cc(O)cc(O)c1C(=O)c1ccccc1 has an IC50 of 380000 nM (ABTS scavenging, absorbance; 5 min).
For O=C(c1ccc(F)cc1)c1c[nH]c2ncc(-c3ccc(N4CCNCC4)cc3)cc12, the viability was 89.1% (A549; cell growth or viability, MTT; 10 µM, 48 h).
For Cc1cc(C(C)(C)C)c(O)c(C(C)(C)C)c1, the IC50 was 80 nM (ABTS scavenging, absorbance; 5 min).
Cc1nc2c(N)nc(=O)[nH]c2n1CC(=O)O gave an IC50 of 39 nM (unidentified influenza virus; viral replication; A549, H1N1 PR8; 24 h).
For O=C(NCCCCCCNc1c2c(nc3ccccc13)CCCC2)c1ccccc1O, the IC50 was 21300 nM (ABTS scavenging; 1 h).
The IC50 of CCOC(=O)C1=C[C@@H](OC(CC)CC)[C@H](NC(C)=O)[C@@H](N)C1 is reported as 180 nM (unidentified influenza virus; viral replication; A549, H1N1 PR8; 24 h).
For N=C(N)c1ccc(OCCCCCOc2ccc(C(=N)N)cc2)cc1, the IC90 was 2 µg/mL (≈ 5.87 µM) (Leishmania donovani; parasite growth, resazurin; 72 h, promastigote).
With C[C@]12C=CC(=O)C[C@@H]1CC[C@@H]1[C@@H]2C(=O)C[C@@]2(C)[C@H]1CC[C@]2(C)O the IC50 was greater than 30000 nM (NIH3T3; cell growth or viability, MTT; 24 h).
C[C@]1(COc2ccc(N3CCC(Oc4ccc(OC(F)(F)F)cc4)CC3)cc2)Cn2cc([N+](=O)[O-])nc2O1 has an IC50 of 249 nM (Leishmania donovani; parasite growth; promastigote).
C[C@@H]1[C@H](O)[C@@H](C)/C=C/C=C/C=C/C=C/C=C/C=C/C=C/[C@H](O[C@@H]2O[C@H](C)[C@@H](O)[C@H](N)[C@@H]2O)C[C@@H]2O[C@](O)(C[C@@H](O)C[C@@H](O)[C@H](O)CC[C@@H](O)C[C@@H](O)CC(=O)O[C@H]1C)C[C@H](O)[C@H]2C(=O)O gave an IC90 of 1.7 µg/mL (≈ 1.84 µM) (Leishmania donovani; parasite growth; THP-1; intracellular, amastigote).
The inhibition of O=C(N/N=C1\C(=O)N(Cc2ccccc2)c2ccc(F)cc21)c1cc2ccccc2[nH]1 is reported as 99.1% (A549; cell growth or viability; 30 µM).
Cc1nc2c(N)nc(=O)[nH]c2n1C(Cc1ccccc1)C(=O)O (stereo not shown) gave an IC50 of 520 nM (unidentified influenza virus; viral replication; A549, H1N1 PR8; 24 h).
The inhibition of Oc1c(Cl)cc(Cl)cc1Sc1cc(Cl)cc(Cl)c1O is reported as roughly 70% (Betapolyomavirus hominis; viral replication, inhibitor, qPCR; Vero; 30 µM, 5 days).
For CC(C)(C)OC(=O)N1CCN(c2cc(-c3cnc4[nH]cc(C(=O)c5ccc(F)cc5)c4c3)ccn2)CC1, the viability was 84.2% (A549; cell growth or viability, MTT; 10 µM, 48 h).
For Nc1ncnc2c([C@@H]3N[C@H](CO)[C@@H](O)[C@H]3O)c[nH]c12, the inhibition was 100% (unidentified influenza virus; viral replication, inhibitor; MDCK; 29.6 µM).
With O=C(NCCCCCCCCNc1c2c(nc3ccccc13)CCCC2)c1ccccc1O the IC50 was 25900 nM (ABTS scavenging; 1 h).
